According to ChEMBL document CHEMBL3739303, “Targeting the Src Homology 2 (SH2) Domain of Signal Transducer and Activator of Transcription 6 (STAT6) with Cell-Permeable, Phosphatase-Stable Phosphopeptide Mimics Potently Inhibits Tyr641 Phosphorylation and Transcriptional Activity” (J Med Chem, 2015):
Active and inactive are the calls of the source. The calls are words filed in the database; no cut-off is given here.

Key:
[1] = molecular target: T1, Signal transducer and activator of transcription 6 (Homo sapiens) (UniProt P42226); assay: Inhibition of IL4-induced STAT6 phosphorylation in human MDA-MB-468 cells at 0.1 to 5 uM incubated for 2 hrs followed by stimulation with IL4 for 1 hr by Western blot assay; type: cell-based
T1 sequence (whole entry): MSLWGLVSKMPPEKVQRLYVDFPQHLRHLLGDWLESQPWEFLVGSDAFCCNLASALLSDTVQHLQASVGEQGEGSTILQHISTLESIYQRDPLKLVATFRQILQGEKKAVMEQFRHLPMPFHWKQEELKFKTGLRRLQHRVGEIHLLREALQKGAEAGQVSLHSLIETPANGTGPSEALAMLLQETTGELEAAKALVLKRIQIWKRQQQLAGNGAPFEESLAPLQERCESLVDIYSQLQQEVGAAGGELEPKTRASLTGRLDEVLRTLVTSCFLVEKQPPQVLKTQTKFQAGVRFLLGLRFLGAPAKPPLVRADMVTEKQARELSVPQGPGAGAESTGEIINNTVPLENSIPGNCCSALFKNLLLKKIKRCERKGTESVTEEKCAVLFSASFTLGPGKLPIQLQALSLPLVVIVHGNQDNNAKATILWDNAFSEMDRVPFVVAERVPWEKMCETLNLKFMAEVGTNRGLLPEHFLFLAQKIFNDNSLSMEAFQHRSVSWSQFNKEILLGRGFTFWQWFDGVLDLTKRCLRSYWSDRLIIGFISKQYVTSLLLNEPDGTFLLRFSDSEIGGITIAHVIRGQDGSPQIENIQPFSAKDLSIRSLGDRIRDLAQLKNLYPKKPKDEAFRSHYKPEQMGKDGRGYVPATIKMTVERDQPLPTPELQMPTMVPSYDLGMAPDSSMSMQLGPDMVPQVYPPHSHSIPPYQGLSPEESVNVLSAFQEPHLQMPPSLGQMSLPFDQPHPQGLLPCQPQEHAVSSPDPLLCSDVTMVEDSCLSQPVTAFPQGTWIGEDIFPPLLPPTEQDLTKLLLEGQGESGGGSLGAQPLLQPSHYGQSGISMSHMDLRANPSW
Method in brief: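 MDA-MB-468 breast cancer cells serum-starved, treated with prodrugs, then IL-4 stimulated; pSTAT6 read by Western blot.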

[2] = molecular target: RAC-alpha serine/threonine-protein kinase (Homo sapiens) (UniProt P31749); assay: Inhibition of EGF-induced AKT phosphorylation at S473 in human MDA-MB-468 cells at 5 uM incubated for 2 hrs followed by stimulation with EGF for 1 hr by Western blot assay; type: cell-based
Sequence of RAC-alpha serine/threonine-protein kinase (Homo sapiens) (P31749 whole entry): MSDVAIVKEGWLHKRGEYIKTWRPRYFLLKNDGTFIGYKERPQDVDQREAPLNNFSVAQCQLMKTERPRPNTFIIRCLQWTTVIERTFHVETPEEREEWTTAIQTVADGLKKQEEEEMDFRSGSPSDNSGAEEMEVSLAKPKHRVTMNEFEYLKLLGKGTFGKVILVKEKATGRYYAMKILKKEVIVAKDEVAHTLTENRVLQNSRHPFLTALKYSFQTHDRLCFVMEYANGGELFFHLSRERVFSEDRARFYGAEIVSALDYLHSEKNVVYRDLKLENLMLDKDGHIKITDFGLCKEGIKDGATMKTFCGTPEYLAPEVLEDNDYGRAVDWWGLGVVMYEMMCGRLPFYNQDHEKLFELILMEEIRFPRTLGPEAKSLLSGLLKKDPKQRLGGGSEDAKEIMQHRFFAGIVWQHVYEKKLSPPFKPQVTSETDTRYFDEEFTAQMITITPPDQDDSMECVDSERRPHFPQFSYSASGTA

[3] = molecular target: T2, Signal transducer and activator of transcription 1 (Mus musculus) (UniProt P42225); assay: Inhibition of IL6-induced STAT1 phosphorylation at Y701 in CD4+ T lymphocytes isolated from C57BL/6J mouse preincubated for 2 hrs followed by activation with plate-bound anti-CD3/anti-CD28 and IL6 for 15 mins by Western blot analysis; type: cell-based
T2 sequence (whole entry): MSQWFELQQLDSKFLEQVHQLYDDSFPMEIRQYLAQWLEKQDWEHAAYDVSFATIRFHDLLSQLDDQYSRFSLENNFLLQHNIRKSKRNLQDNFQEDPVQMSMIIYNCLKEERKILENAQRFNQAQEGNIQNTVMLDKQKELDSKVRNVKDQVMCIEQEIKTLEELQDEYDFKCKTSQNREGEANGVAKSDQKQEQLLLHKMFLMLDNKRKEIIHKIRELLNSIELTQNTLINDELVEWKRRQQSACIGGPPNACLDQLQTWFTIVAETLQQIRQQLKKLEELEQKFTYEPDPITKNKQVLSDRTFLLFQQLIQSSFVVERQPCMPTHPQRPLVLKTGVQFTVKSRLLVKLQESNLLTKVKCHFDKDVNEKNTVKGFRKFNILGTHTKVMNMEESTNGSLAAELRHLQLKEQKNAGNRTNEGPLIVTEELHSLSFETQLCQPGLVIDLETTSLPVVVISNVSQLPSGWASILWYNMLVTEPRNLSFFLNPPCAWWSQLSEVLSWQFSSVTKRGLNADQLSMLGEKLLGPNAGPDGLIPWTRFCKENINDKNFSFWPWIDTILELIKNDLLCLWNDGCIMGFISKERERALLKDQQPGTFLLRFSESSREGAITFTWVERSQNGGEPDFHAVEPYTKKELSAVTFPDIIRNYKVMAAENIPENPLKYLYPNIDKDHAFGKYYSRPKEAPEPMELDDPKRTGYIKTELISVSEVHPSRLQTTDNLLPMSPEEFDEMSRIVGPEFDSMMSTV
Method in brief: (§1)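 CD4+ T cells from C57BL/6J mice, sorted by AutoMACS; activated 15 min with plate-bound anti-CD3 and/or anti-CD28 with IL-2, IL-6 or IL-4; lysed with protease inhibitors plus 10 mM NaF and 1 mM Na3VO4; Bradford-normalised immunoblots for pSTAT1 (Tyr701), pSTAT5 (Tyr694), pSTAT6 (Tyr641) and total STATs.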

Mus musculus = species on record: Mus musculus; assay: Inhibition of IL2-induced STAT5 phosphorylation at Y694 in CD4+ T lymphocytes isolated from C57BL/6J mouse at 0.5 to 5 uM preincubated for 2 hrs followed by activation with plate-bound anti-CD3/anti-CD28 and IL2 for 15 mins by Western blot analysis; type: cell-based; method in brief: as §1
[4] = molecular target: T1, Signal transducer and activator of transcription 6 (Homo sapiens); assay: Inhibition of IL4-stimulated STAT6 phosphorylation at tyrosine 641 in human Beas-2B cells at 0.025 to 5 uM incubated for 2 hrs followed by stimulation with IL4 for 1 hr by Western blot assay; type: cell-based
Method in brief: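 Beas-2B seeded at 3.0 × 10^5 cells/well the day before; prodrugs from DMSO stocks added to final concentrations for 2 h, then IL-4 (2 ng/mL) for 1 h. PBS-washed cells lysed with PMSF, protein by modified Lowry; blots blocked in 3% BSA/TBST, probed for pSTAT6 (Tyr641), stripped and reprobed for total STAT6; ECL on X-ray film.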

[5] = molecular target: T1, Signal transducer and activator of transcription 6 (Homo sapiens); assay: Inhibition of IL-13-stimulated STAT6 SH2 domain phosphorylation in human Beas-2B cells assessed as inhibition of CCL26 mRNA expression preincubated for 2 hrs followed by stimulation with IL-13 for 24 hrs by RT-PCR analysis
[6] = molecular target: Signal transducer and activator of transcription 3 (Mus musculus) (UniProt P42227); assay: Inhibition of IL6-induced STAT3 phosphorylation at S727 in CD4+ T lymphocytes isolated from C57BL/6J mouse preincubated for 2 hrs followed by activation with plate-bound anti-CD3/anti-CD28 for 15 mins by Western blot analysis
Sequence of Signal transducer and activator of transcription 3 (Mus musculus) (P42227 whole entry, the tested form may be a part): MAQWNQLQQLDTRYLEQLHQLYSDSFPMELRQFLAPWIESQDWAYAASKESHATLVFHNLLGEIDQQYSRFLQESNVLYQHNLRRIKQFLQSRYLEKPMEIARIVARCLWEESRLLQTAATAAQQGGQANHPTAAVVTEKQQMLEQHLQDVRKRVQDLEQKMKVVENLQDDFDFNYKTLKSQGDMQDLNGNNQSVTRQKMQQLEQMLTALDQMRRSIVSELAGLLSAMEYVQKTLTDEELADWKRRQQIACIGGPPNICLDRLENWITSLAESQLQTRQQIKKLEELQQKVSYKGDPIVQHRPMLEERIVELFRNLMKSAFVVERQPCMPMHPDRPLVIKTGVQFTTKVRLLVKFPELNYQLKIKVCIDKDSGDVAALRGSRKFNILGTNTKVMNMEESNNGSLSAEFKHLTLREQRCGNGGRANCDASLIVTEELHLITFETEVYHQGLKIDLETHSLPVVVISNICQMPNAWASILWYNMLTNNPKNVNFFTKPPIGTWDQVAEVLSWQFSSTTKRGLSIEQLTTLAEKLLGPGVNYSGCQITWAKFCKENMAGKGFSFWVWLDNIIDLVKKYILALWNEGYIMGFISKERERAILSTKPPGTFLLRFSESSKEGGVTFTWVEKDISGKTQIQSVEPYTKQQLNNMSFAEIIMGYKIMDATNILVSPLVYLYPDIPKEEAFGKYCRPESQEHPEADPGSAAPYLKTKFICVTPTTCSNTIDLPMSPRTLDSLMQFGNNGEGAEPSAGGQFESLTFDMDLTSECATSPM

[7] = molecular target: T1, Signal transducer and activator of transcription 6 (Homo sapiens); assay: Inhibition of IL-13-stimulated STAT6 SH2 domain phosphorylation in human Beas-2B cells assessed as inhibition of CCL26 mRNA expression at 100 nM preincubated for 2 hrs followed by stimulation with IL-13 for 24 hrs by RT-PCR analysis relative to control

inhibition [1]: Active
inhibition [2]: Active
inhibition [3]: inactive
inhibition [4]: Active
inhibition [5]: Dose-dependent effect
inhibition [6]: inactive
inhibition [7]: > 50%
SMILES: C/C(=C\C(=O)N[C@H](C(=O)N1CCC[C@H]1C(=O)N(C)c1ccccc1)C(C)(C)C)c1ccc(C(F)(F)P(=O)(OCOC(=O)C(C)(C)C)OCOC(=O)C(C)(C)C)cc1
inhibition (Mus musculus): Active
